NPY-Y1 antag – NPY-Y1 (human) receptor antagonism. actives 1% (n = 200,000). HEK293-CNG Y1 cells, membrane potential fluorescence; NPY at EC95, then isoproterenol. P25929. inhibition, % at 3.6 µM. AID 1040;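 active = inhibition above the campaign mean inhibition of all tested compounds plus 3 SD, cut at about 20% in these data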;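 note: 0% = DMSO wells given NPY plus isoproterenol and 100% = isoproterenol alone without NPY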
Target sequence (P25929 whole entry, looked up): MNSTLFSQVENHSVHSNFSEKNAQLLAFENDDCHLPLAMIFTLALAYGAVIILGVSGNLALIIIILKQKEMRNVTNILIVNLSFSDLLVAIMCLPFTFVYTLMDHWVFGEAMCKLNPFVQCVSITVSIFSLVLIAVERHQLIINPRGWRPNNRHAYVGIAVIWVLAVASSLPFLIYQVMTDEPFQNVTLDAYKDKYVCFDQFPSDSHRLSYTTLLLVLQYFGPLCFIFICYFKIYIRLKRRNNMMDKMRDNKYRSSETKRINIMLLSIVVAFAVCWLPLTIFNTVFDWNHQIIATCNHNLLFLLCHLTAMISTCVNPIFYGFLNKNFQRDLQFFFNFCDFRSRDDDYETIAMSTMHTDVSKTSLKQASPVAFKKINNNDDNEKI
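Material: HEK293 cells co-expressing NPY Y1 receptor and cyclic-nucleotide gated channel. Timing: compound incubation 1 h at room temperature, readout 45 min post-stimulation. Signal: fluorescence, membrane potential probe.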
NPY-Y1 PAM-ag – potentiates or activates human NPY-Y1 receptor | activation, % at 3.6 µM | NPY-Y1 expressing cells, potentiator/agonist activation | actives 0.37% (n = 220,000) | P25929 | AID 1304; in the data active = activation above about 33%, passing the limit was not always enough;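 note: cells stimulated with NPY at EC10 then isoproterenol at EC100; 0% = low agonist plus stimulus and 100% = saturating agonist plus stimulus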
S1P4 ag – agonists of human S1P4 receptor; actives 0.35% (n = 220,000); S1P4-expressing cell line, agonist reporter assay; activation, % at 4.98 µM; O95977; in the data active = activation above about 11%;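 note: 0% = DMSO vehicle and 100% = reference agonist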
S1P4 antag – human S1P4 receptor antagonism. actives 0.26% (n = 220,000). O95977. inhibition, % at 4.98 µM. AID 1510. S1P4-expressing cells, antagonist mode, reporter read-out; in the data active = inhibition above about 29%;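 note: 0% = wells stimulated with agonist and 100% = vehicle wells without agonist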
NPY-Y2 PAM-ag – potentiates or activates human NPY-Y2 receptor; P49146; cells expressing NPY-Y2, potentiator/agonist read-out; activation, % at 3.6 µM; actives 0.45% (n = 220,000); in the data active = activation above about 27%;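 note: cells stimulated with NPY near EC25 plus isoproterenol at EC100; 0% = vehicle plus submaximal agonist and 100% = vehicle plus saturating agonist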
NPY Y2 blocker – antagonists of human neuropeptide Y receptor Y2. NPY-Y2 expressing cells, antagonist mode. actives 0.99% (n = 140,000). P49146. inhibition, % at 2.7 µM; in the data active = inhibition above about 17%;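 note: 0% = vehicle with agonist challenge and 100% = reference antagonist with challenge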
S1P4 antag conf – confirmation of human S1P4 receptor antagonists; inhibition, % at 4.98 µM; S1P4-expressing cell line, antagonist mode, reporter read-out; shares compounds with S1P4 antag; AID 1524; actives 71% (n = 520); in the data active = inhibition above about 30%
S1P1 antagonist – counter-screen for S1P4 antagonists: antagonists of human S1P1. inhibition, % at 4.98 µM. cell-based S1P1 antagonist counterscreen, inhibition. shares compounds with S1P4 antag. actives 37% (n = 520); in the data active = inhibition above about 40%;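 note: receptor stimulated with S1P near its EC80; 0% = agonist stimulated wells and 100% = vehicle only wells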
The depositor's hits bear a star; . = no result given. Shown are actives, neighbours in structure and some others; about 2.4% of the full set was active somewhere.

SMILES	NPY-Y1 antag	NPY-Y1 PAM-ag	S1P4 ag	S1P4 antag	NPY-Y2 PAM-ag	NPY Y2 blocker	S1P4 antag conf	S1P1 antagonist
O=c1c(Cl)c(Cl)cnn1Cc1ccccc1Cl	-9.5	27.1	1.3	46.2*	11.9	2.3	115.3*	58.0*
CC(=O)Nc1cccc(C(=O)/C=C/c2ccc(F)cc2)c1	-9.3	5.5	-1.3	46.1*	-7.0	.	71.9*	23.4
COc1ccc(/C=N/NC(=O)c2c(C)nc3ccccn23)cc1[N+](=O)[O-]	.	-3.6	0.4	18.9	-8.2	.	.	.
Cc1cc(OCc2nc3ccccc3s2)ccc1N	.	-0.8	0.4	7.8	-1.9	.	.	.
O=c1[nH]sc2ccccc12	3.8	-5.7	3.2	32.4*	8.1	.	91.2*	5.4
O=C(CSc1nc2ccc(NC(=O)CSc3nnnn3Cc3ccccc3)cc2s1)Nc1ccccc1	-2.5	22.4	-3.6	-10.2	6.7	-3.6	.	.
O=C(OCN1C(=O)c2ccccc2C1=O)c1ccc2c(=O)n3c(nc2c1)CCC3	-5.5	15.3	1.2	-20.3	2.0	-0.4	.	.
Nc1cccc2c1C(=O)N(C(=O)c1cccc(S(=O)(=O)N3CCCC3)c1)C2=O	6.7	-25.2	-1.0	31.4*	-16.0	1.6	18.4	22.8
Cc1c(C)n(C)c2ccc(C(=O)Nc3cccc4ccccc34)cc12	9.6	-19.6	-3.4	44.3*	-17.6	3.1	46.3*	12.0
O=c1c(Cl)c(Cl)cnn1Cc1nnc(-c2ccc(Cl)cc2)o1	1.5	10.9	-2.0	36.7*	1.2	.	68.1*	21.0
Cc1cc(C)n(-c2ccc(C(=O)Nc3nnc(C)s3)cc2)n1	-1.1	-5.1	-0.4	-2.4	-19.4	-1.4	.	.
CCOc1ccc(C(=O)C(CCC(CN(C)C)C(=O)c2ccc(OCC)cc2)CN(C)C)cc1 (configuration not stated)	2.8	-29.6	-2.7	42.5*	-19.6	7.9	109.6*	52.0*
O=C(NCCc1nnc2ccc(NCc3cccnc3)nn12)c1ccccc1F	-1.8	2.2	1.1	-0.8	-2.6	.	.	.
Cc1ccc(CNC(=O)CSc2c3c(nc4ccc(Cl)cc24)CCCC3)o1	4.8	-20.9	-1.3	35.0*	-3.7	6.2	29.1*	6.8
O=c1c(Cl)c(Cl)cnn1-c1ccccc1	7.1	10.2	2.2	101.1*	2.2	3.2	122.3*	72.0*
CC(=O)n1cc(N(C(=O)CCl)c2ccc(C)cc2)c2ccccc21	.	25.9	1.0	29.1*	22.3	.	106.2*	45.4*
CCC(CC)NC(=O)CO/N=C/c1ccccc1OC(F)F	2.0	30.1	1.1	38.7*	13.5	1.4	0.5	-5.7
COc1cc2cc(C(=O)N3CCN(Cc4ccc5c(c4)OCO5)CC3)c(=O)oc2cc1OC	.	-6.0	2.0	-2.8	6.1	.	.	.
COc1ccc(-c2cc(-c3ccccc3)c(C#N)c(S(C)=O)n2)cc1 (configuration not stated)	-18.3	72.0*	-3.9	54.0*	76.1*	-0.5	85.2*	19.3
COC(=O)C(C)(C)ONC(=O)Nc1ccc(Br)cc1	-6.9	2.8	-1.1	5.7	-6.6	1.0	.	.
CN(C)C(=O)CN1CCN(Cc2cn(C)nc2-c2ccc3c(c2)OCCO3)CC1	-4.0	8.1	0.6	0.8	-4.0	.	.	.
COc1ccc(NC(=O)/C(Cl)=C(/Cl)S(=O)(=O)Cc2ccccc2)cn1	0.7	7.4	4.2	66.5*	-8.5	-0.7	118.9*	61.5*
CCCCS(=O)(=O)/C=C\C1C2C=CC(C2)C1S(=O)(=O)CCCC (configuration not stated)	3.1	9.0	-1.0	10.5	11.1	0.6	.	.
COc1cc(/C=C/C(=O)O)cc2c1OCCO2	-1.2	-11.9	-1.3	6.3	-25.7	.	.	.
Cc1ccc(S(=O)(=O)Cn2nnnc2C(C(C)C)N2CCc3ccccc3C2)cc1 (configuration not stated)	0.6	-14.5	0.6	-11.0	1.2	3.4	.	.
Cc1c([N+](=O)[O-])c(C/C=N/O)nn1C	.	17.0	-1.2	-0.8	-18.3	.	.	.
N#Cc1cc(Oc2cccc3cccnc23)c(-n2nnc3ccccc32)cc1C#N	-8.2	-1.8	7.4	33.6*	-1.9	5.9	11.7	-19.7

Screening results as filed in PubChem.
